# High-throughput results deposited in PubChem by several laboratories.
# Rows were chosen to be rich in hits. Some 1.8% of all compounds tested hit in one or more screens of this group.
# PPC-1+TRAIL kill: compounds killing PPC-1 cancer cells with TRAIL present, primary screen, TRAIL potentiator project, ATPLite luminescence, uHTS; PPC-1 cells + TRAIL, ATPLite viability luminescence; AID 1443, 2008; 220,000 tested, 0.41% active; cell killing (% activity), % at 4 µM or 5 µM;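 active means cell killing above 50% in the first pass at 4 µM, then a duplicate retest at 5 µM averaging 50% or more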;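 further: plate controls were cells with TRAIL plus DMSO for no effect and medium-only wells lacking cells for full effect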
# STAT3 activator: IL-6 driven STAT3 reporter potentiators, primary screen, U3A cells, luciferase, luminescence, MLSCN library; IL-6 STAT3-luciferase reporter; 100% = signal with IL-6 EC80 alone; activation (% of control), % at 5.6 µM; 190,000 tested, 0.91% active; AID 871, 2007;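 active means activation above the screen-wide mean of compound activation plus 3 SD, cut at about 130% in these data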;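 further: 0% = background luminescence of wells with medium and substrate only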
#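 Test system: Human STAT1-deficient U3A cells with stable STAT3-luciferase reporter | Also added: Interleukin-6, 33 ng/mL | Timing: Compound pre-incubation 1 h before IL-6, then 6 h stimulation at 37 °C | Technique: Luciferase reporter luminescence | Read-out: Percent of IL-6-only median luminescence | Benchmarks: IL-6-only wells as 100% reference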
# C8 TRAIL sens: viability loss with TRAIL in NB7+C8 cells, primary screen, TRAIL sensitizer project, cell-based, ATPlite luminescence; inhibition (viability loss, TRAIL sensitization), % at 10 µM; 360,000 tested, 1% active; AID 624354, 2012;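 active means compounds causing at least 50% loss of cell viability in the single-dose screen, relative to plate controls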
# STAT3 inh-1: IL-6 driven STAT3 reporter inhibitors, primary screen, U3A cells, luciferase, luminescence, MLSCN library. IL-6 STAT3-luciferase reporter; host cell line lacks STAT1. inhibition, % at 5.5 µM. 190,000 tested, 0.89% active. AID 862, 2007;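 active means inhibition above the mean inhibition across all screened compounds plus 3 SD, cut at about 44% in these data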;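 further: 0% = DMSO only wells and 100% = 100 µM nifuroxazide control wells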
# STAT1 inh: STAT1 signaling inhibitors, primary screen, cell-based, HTS, luciferase reporter; NIH 3T3 STAT1-luciferase reporter, IFN-gamma, luminescence; inhibition, % at 5.5 µM; 200,000 tested, 0.35% active; AID 920, 2007;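 active means inhibition above a set limit, the mean inhibition across all tested compounds plus 3 SD, cut at about 34% in these data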;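 further: 0% = IFN-gamma with DMSO and 100% = IFN-gamma with 300 µM nifuroxazide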
# STAT3 inh-2: STAT3 reporter inhibitors, retest of hits, confirmation, U3A cells, luciferase, luminescence; shares compounds with STAT3 inh-1; IL-6 STAT3 luciferase reporter; cell line lacks STAT1; inhibition, % at 5.7 µM; 1,200 tested, 45% active;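 active means inhibition above the hit cutoff computed for the primary STAT3 screen, cut at about 44% in these data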;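 further: 0% = IL-6 plus DMSO and 100% = IL-6 plus nifuroxazide control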
# NFkB inh STAT3ct: NF-kB reporter inhibitors in human cells, confirmation, counter-screen for STAT3 inhibitor project, cell-based, HEK293T, luciferase, TNF-alpha stimulus; shares compounds with STAT3 inh-1; TNF-alpha induced; 1,200 tested, 36% active; inhibition, % at 5.7 µM;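 active means inhibition above the mean of solvent-only control wells plus 3 SD, cutoff set per campaign, cut at about 13% in these data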;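 further: 0% = TNF-alpha with DMSO and 100% = TNF-alpha with MG high control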
# STAT1 inh 2: STAT1 reporter inhibitors, IFN-gamma induced, confirmation, counter-screen for STAT3 inhibitor project, cell-based, NIH 3T3, luciferase luminescence; shares compounds with STAT3 inh-1; NIH 3T3 STAT1-luciferase reporter; inhibition, % at 5.7 µM; 1,200 tested, 27% active;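 active means inhibition above the mean plus 3 SD of solvent-only control wells, limit set per screening run, cut at about 16% in these data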;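 further: 0% = DMSO with IFN-gamma and 100% = nifuroxazide control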
# Numbers without * were called inactive; . = no result given.
SMILES,PPC-1+TRAIL kill,STAT3 activator,C8 TRAIL sens,STAT3 inh-1,STAT1 inh,others
N#Cc1ccccc1OCC(=O)NNC(=O)CNC(=O)c1ccc(Br)o1,.,.,11,.,.,
Cc1ccnc(SCc2nc3ccccc3s2)n1,14,136*,5,-32,-33,
Cc1cccc(NC(=O)c2ccc(CN3CCN(Cc4ccccc4)CC3)cc2)c1,11,48,-3,63*,6,STAT3 inh-2=62*;NFkB inh STAT3ct=14*;STAT1 inh 2=-7
COc1ccccc1CN1CCC(CNS(=O)(=O)c2cc(-c3cc(C)no3)ccc2OC)CC1,.,.,10,.,.,
COc1ccc(NC(=O)CSc2nc(C)c3c(c2C#N)CCCC3)cc1,0,88,-16,18,-12,
O=C(CCNC(=O)C1CCN(S(=O)(=O)c2ccccc2)CC1)NCc1ccncc1,.,.,-2,.,.,
CN(C)CCN(C(=O)c1cccc2ccccc12)c1nc2cc3c(cc2s1)OCO3,.,.,20,.,.,
O=C(Nc1ncccc1O)c1ccc(OCC2CCCO2)cc1 (stereo not given),.,.,18,.,.,
CC(C)(C)OC(=O)NC(Cc1ccccc1)C(=O)N1CCC(C(=O)NCC(=O)Nc2ccc(F)cc2)CC1 (stereo not given),.,.,-3,.,.,
CCC(=O)Nc1ccc2oc(-c3cccc(C)c3)nc2c1,45,50,60*,64*,-3,STAT3 inh-2=25;NFkB inh STAT3ct=-19;STAT1 inh 2=-110
Cc1ccn2cc(C(=O)Nc3ccc4c(c3)OCCO4)nc2c1,43,65,62*,44*,-54,STAT3 inh-2=5;NFkB inh STAT3ct=-21;STAT1 inh 2=-83
CN=C1NN=C(c2cc(C)n(-c3c(C)n(C)n(-c4ccccc4)c3=O)c2C)CS1,25,103,6,-3,0,
COc1ccc(OC)c2nc3c(cc12)CCC3,.,.,-18,.,.,
O=c1c2sc(-c3ccccc3)cc2nc2n1CCC2,12,61,54*,49*,-7,STAT3 inh-2=33;NFkB inh STAT3ct=-11;STAT1 inh 2=-76
O=C(COc1ccc2ccccc2c1)Nc1nccs1,46,39,57*,78*,17,STAT3 inh-2=39;NFkB inh STAT3ct=-18;STAT1 inh 2=-72
CCOc1ccc(-n2c(-c3ccccc3)c[n+]3c2CCC3)cc1,28,43,40,71*,34,STAT3 inh-2=59*;NFkB inh STAT3ct=0;STAT1 inh 2=22*
COc1ccc(NC(=S)Nc2ccc(S(=O)(=O)N3CCOCC3)cc2)c(OC)c1,-16,101,-4,2,6,
Cc1ccc(-c2cn(-c3ccccc3)c3[n+]2CCCS3)cc1,6,51,25,57*,28,STAT3 inh-2=50*;NFkB inh STAT3ct=-1;STAT1 inh 2=28*
Nc1ccccc1C#Cc1ccc([N+](=O)[O-])cc1,.,.,26,.,.,
Brc1ccc(-c2cn3ccccc3n2)s1,48,61,50*,51*,-14,STAT3 inh-2=7;NFkB inh STAT3ct=-40;STAT1 inh 2=-153
Cc1nc2ccccn2c1C(=O)NC1CCCc2ccccc21 (stereo not given),24,58,28,53*,21,STAT3 inh-2=37;NFkB inh STAT3ct=-1;STAT1 inh 2=12
O=C(Nc1cccc(Br)c1)c1ccc(Cl)c(S(=O)(=O)N2CCOCC2)c1,30,40,38,73*,12,STAT3 inh-2=66*;NFkB inh STAT3ct=15*;STAT1 inh 2=13
CC(=O)c1cn(CC(=O)Nc2ccc(C)cc2)c2ccccc12,22,51,2,57*,14,
CN=c1scc(-c2ccccc2Br)n1/N=C/c1ccc[nH]1,15,56,.,58*,16,STAT3 inh-2=19;NFkB inh STAT3ct=-15;STAT1 inh 2=-103
COc1ccc(OC)c(N(CCN2C(=O)c3ccccc3C2=O)C(=O)CCl)c1,.,.,94*,.,.,
SMILES,PPC-1+TRAIL kill,STAT3 activator,C8 TRAIL sens,STAT3 inh-1,STAT1 inh,others
Cn1cc(C(=O)C(=O)N2CCCc3ccccc32)c2ccccc21,.,87,3,23,6,
COc1ccc(-c2nc3ccccn3c2CN2CCN(c3ccccc3F)CC2)cc1,4,98,18,11,2,
Cc1cccc(NC(=S)N/N=C/c2ccc([N+](=O)[O-])s2)c1,1,90,48*,15,12,
CCOc1ccc(OCC)c(NC(=O)C2CCN(c3nn4c(=O)cc(C)nc4s3)CC2)c1,13,90,67*,17,-3,
COc1ccc(C(=O)Nc2cccc(C)c2)cc1,37,63,48,44*,-41,STAT3 inh-2=2;NFkB inh STAT3ct=-37;STAT1 inh 2=-74
COc1ccc(NC(=O)CCN2C(=O)c3ccccc3C2=O)c(OC)c1,.,.,-18,.,.,
Cc1cccc(C(=O)N2CCC(Cc3ccccc3)CC2)c1[N+](=O)[O-],-6,112,6,-17,-1,
O=C1C2C3c4ccccc4C(c4ccccc43)[C@@H]2c2nc3ccccc3n21 (stereo not given in full),15,61,-1,48*,-2,STAT3 inh-2=57*;NFkB inh STAT3ct=8;STAT1 inh 2=-1
COCc1cc(C)nc(Sc2nc3c(c(=O)n(C)c(=O)n3C)n2C)c1C#N,.,.,0,.,.,
COC(=O)[C@@]12C[C@@H](CC(=O)N3CCOCC3)C(=O)N(CCc3ccc(OC)c(OC)c3)C1=CCC(C)(C)C2,.,.,16,.,.,
COc1ccc(CN2CCN(CCSc3ccc(C)cc3)CC2)c(OC)c1OC,.,.,19,.,.,
CS(=O)(=O)N(CC(=O)NCCSCc1ccccc1)c1ccccc1Cl,.,.,-12,.,.,
Cn1cnc(Sc2ncnc3nc[nH]c23)c1[N+](=O)[O-],4,.,62*,.,.,
O=C(CS(=O)(=O)c1ccc(F)cc1)NCCS(=O)(=O)c1ccccc1,.,.,-3,.,.,
COc1cccc(C(N)=O)c1OC(=O)Cc1ccccc1F,.,.,-6,.,.,
CC(=O)c1cn(CC(=O)Nc2ccc(C)c(C)c2)c2ccccc12,9,46,-6,67*,25,STAT3 inh-2=53*;NFkB inh STAT3ct=19*;STAT1 inh 2=18*
O=C1CC(c2ccc3c(c2)OCCO3)Oc2ccccc21 (stereo not given),.,.,2,.,.,
O=C(Nc1cccc(Cl)c1)c1ccc(OC(=S)N2CCOCC2)cc1,-2,54,36,57*,-33,STAT3 inh-2=33;NFkB inh STAT3ct=-27;STAT1 inh 2=-93
CCn1cnc2c(Nc3cc(F)cc(F)c3)nc(C#N)nc21,.,.,16,.,.,
Cc1cc(C)cc(NC(=O)/C(C#N)=C/c2cn(CC(=O)NCc3ccco3)c3ccccc23)c1,50*,102,66*,-7,5,
COC(=O)c1c(C)[nH]c(C(=O)OCC(=O)N(CC(C)C)c2c(N)n(Cc3ccccc3)c(=O)[nH]c2=O)c1C,.,.,10,.,.,
CN(CC1CCCO1)S(=O)(=O)c1ccc(C(=O)Nc2ccc3c(c2)OCO3)cc1 (stereo not given),4,96,5,8,8,
O=C(C[C@H]1C=C[C@H](NC(=O)Nc2ccccc2F)[C@@H](CO)O1)NCc1ccc(-c2ccccc2)cc1,.,.,2,.,.,
O=C(Nc1nc2ccccc2[nH]1)c1ccc([N+](=O)[O-])cc1,48,56,51*,55*,-19,STAT3 inh-2=16;NFkB inh STAT3ct=-19;STAT1 inh 2=-92
CCOC(=O)Nc1ccc2nc(N3CCCCCC3)sc2c1,12,.,19,.,.,
Cc1cc(C)n(-c2ccc(C(=O)Nc3cccc(S(=O)(=O)N4CCCC4)c3)cc2)n1,19,66,18,44*,23,STAT3 inh-2=39;NFkB inh STAT3ct=4;STAT1 inh 2=9
